High-throughput results deposited in PubChem by several laboratories.
A selection: hits, their analogues and other compounds. The true share with any hit is near 1.3%.
Rad51 HR inh: blocks human Rad51 in homologous recombination; hRad51 DNA strand exchange, fluorescence dequenching; inhibition, % at 10 µM; 0.085% of 200,000 active;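 active = inhibition above 40% at the single screening dose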;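 note: 0% = DMSO control wells and 100% = blanks with heterologous ssDNA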
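Material: human Rad51–ssDNA filaments; Probe or stimulus: labelled 47-mer dsDNA for strand exchange; Doses: single 10 µM dose; Incubation: 37 °C 15-min filament assembly, 30-min compound preincubation, 15-min exchange; Technique: FRET fluorescence dequenching, excitation 485 nm, emission 520 nm; Measure: Fluorescence-based percent inhibition, control- and blank-normalised; Benchmarks: plate control and blank wells.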
TAG inh: triacylglycerol accumulation inhibition. H9c2 cells, Nile Red lipid (TAG) fluorescence; cells loaded with 200 µM oleic acid. inhibition, % at 12.5 µM. 0.66% of 230,000 active;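 active = pattern-corrected inhibition of lipid staining of at least 50% with the nuclear-stain viability signal not falling by more than 50%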;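 note: 0% = DMSO wells and 100% = triacsin C control wells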
PKD1 kinase inh: blocks activity of human protein kinase D1 | Q15139 | PKD1 kinase fluorescence polarization assay | inhibition, % (test concentration not listed) | 0.056% of 200,000 active | AID 797; in the data active = inhibition above about 50%
Mdm2 ligase inh: blocks human Mdm2 ubiquitin ligase activity; AID 1230; cell-based MDM2 ubiquitination luciferase reporter, 2 h; 0 = plate control, 100 = twice control, blank-subtracted; signal enhancement, % at 5 µM; Q00987; 0.11% of 210,000 active;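 active = signal enhancement of 30% or more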;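 note: luminescence tracks abundance of the self-degrading MDM2-luciferase fusion protein; higher signal means inhibition of MDM2 E3 ligase activity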
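Material: stable MDM2–luciferase fusion reporter cells / Quantity: 2000 cells/well / Dosing: single 5 µM compound dose, 0.2% final DMSO / Buffer or medium: DMEM / Schedule: 4 h cell settling then 2 h compound exposure, 37 °C / Detection: luminescence with SteadyLite reagent, 15 min at room temperature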
Hck Nef HTS: human Hck-Nef kinase inhibition. inhibition, % at 20 µM. AID 463187. 0.68% of 220,000 active. Recombinant Hck-YEEI plus Nef, Z-Lyte FRET kinase assay. P08631;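 active = Hck-Nef kinase inhibition above about 50%, limit read from the data; inactive = inhibition below that limit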;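 note: 0% = DMSO with Hck plus Nef and 100% = Hck alone without Nef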
PERK inh: blocks human PERK kinase; AID 1416; 0.17% of 220,000 active; inhibition, % at 5.6 µM; CHO PERK-DD fusion, SEAP luminescence translation reporter; Q9NZJ5;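 active = inhibition above the mean inhibition of all tested compounds plus 3 SD, set separately per screening campaign, cut at about 2.9% in these data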;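 note: PERK kinase domain activated by AP20187 dimerizer at 100 nM; 0% = DMSO with dimerizer and 100% = rapamycin at 8.4 µM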
H9c2 TAG conf: confirmation of triacylglycerol accumulation inhibitors; shares compounds with TAG inh; H9c2 lipid accumulation, Nile Red fluorescence; cells loaded with 200 µM oleic acid; inhibition, % at 12.5 µM; 71% of 990 active; AID 651629;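 active = mean inhibition across replicates of 40% or more; inactive = mean inhibition below 40%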;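 note: plate controls were DMSO only wells for no effect and Triacsin C treated wells for full effect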
Active calls of the source: *; . = no result given.

SMILES | Rad51 HR inh | TAG inh | PKD1 kinase inh | Mdm2 ligase inh | Hck Nef HTS | PERK inh | H9c2 TAG conf
N=c1c(C(=O)NCc2ccc(F)cc2)cc2c(=O)n3ccccc3nc2n1CC1CCCO1 (stereo unspecified) | -18 | 51* | 6 | -24 | 145* | -3 | 35
CCOC(=O)c1c(NC(=S)Nc2ccccc2)sc2c1CCCCC2 | 4 | . | -8 | -5 | 1 | 1 | .
CCOC(=O)c1c(NC(=O)CSc2nc3nc(C)cc(C)n3n2)sc(CC)c1C | 0 | 5 | -8 | -3 | 12 | 1 | .
COc1cc(OC)nc(Nc2nc(C(N)Cc3ccc(Cl)cc3)cs2)n1 (stereo unspecified) | . | 58* | . | . | . | . | 46*
CN(C)Cc1c(O)ccc2c(-c3ccccc3)cc(=O)oc12 | -4 | 5 | -7 | -12 | 6 | 0 | .
COc1ccc(Cn2cc(F)c(=O)n(CCC(C)C)c2=O)cc1[N+](=O)[O-] | 1 | . | -7 | -4 | -1 | -1 | .
CCCOc1ccc(C(=O)N(CC(C)C)c2c(N)n(Cc3ccccc3)c(=O)[nH]c2=O)cc1 | . | 4 | . | . | . | . | .
C#CCN(C[C@@H]1[C@@H](OC(=O)NCc2ccccc2)[C@@H](OC(=O)NCc2ccccc2)CN(C(=O)OC(C)C)N1C(=O)OC(C)C)S(=O)(=O)c1ccc(C)cc1 | . | 22 | . | . | . | . | .
CC1(C(=O)Nc2cccc(Oc3ccccc3)c2)Cc2c(-c3ccc4c(c3)OCO4)ccnc2O1 (stereo unspecified) | . | 63* | . | . | . | . | 47*
Cc1nc(N/N=C/c2cccc(F)c2)cc(N2CCOCC2)n1 | . | 64* | . | . | . | . | 68*
Cc1ccc(O)c(-c2cc(-c3ccc(F)cc3)no2)c1 | . | -7 | . | . | . | . | .
Cc1cc(NC(=O)c2cc(-c3ccncc3)nc3c(C)cccc23)no1 | 3 | 64* | -1 | -35 | 14 | -1 | 66*
COc1cc(NC(=O)c2ccco2)c(OC)cc1NC(=O)CCC(=O)Nc1cccc(C)c1C | -3 | 56* | 10 | -16 | 1 | -2 | 52*
Cc1onc(-c2ccccc2)c1C(=O)Nc1cc(C(F)(F)F)ccc1N1CCOCC1 | 3 | 52* | -9 | -5 | 1 | 0 | 62*
CCN(CC)S(=O)(=O)c1ccc(Cl)c(C(=O)Nc2cc(C)nn2-c2ccccc2C(F)(F)F)c1 | -2 | . | -8 | -12 | 1 | 0 | .
COc1ccccc1[C@H]1C(c2cccc(C)c2)=NN(c2ccccc2)[C@@H]1CO | . | 72* | . | . | . | . | 15
CCN1C[C@@H]2[C@@H]3C(=O)N(Cc4ccccc4)C(=O)[C@@H]3[C@](CC)(C(=O)OC)N2C1=NC | . | 11 | . | . | . | . | .
CCC(C)(C)NC(=O)C(c1ccc(OC)cc1)N(Cc1cccs1)C(=O)CCC(=O)Nc1cc(C)on1 (stereo unspecified) | 1 | 72* | -6 | -3 | 5 | -2 | 68*
COc1cc(CN2CCN(c3cc(C)ccc3C)CC2)cc([N+](=O)[O-])c1O | 6 | . | -8 | . | 0 | 0 | .
CC1CCN(CCC(=O)NN)CC1 | 36 | 12 | -1 | -3 | -11 | 1 | .
COc1cc(OC)c2c(-c3ccccc3)cc(=O)oc2c1C(CCN1CCCC(C)C1)c1ccc2c(c1)OCO2 (stereo unspecified) | -1 | 69* | . | 13 | 25 | . | 51*
CCOc1cc(C(=O)N/N=C/c2cn(-c3ccccc3)nc2-c2cc3ccccc3o2)cc(OCC)c1OCC | . | 59* | . | . | . | . | 63*
Cc1ccc(S(=O)(=O)NC(=O)Cn2nnc(-c3ccccc3)c2COc2ccc3ccccc3c2)cc1 | . | 1 | . | . | . | . | .
Cc1ccc(-c2cc(C(F)F)n3ncc(C(=O)N4CCCc5ccccc54)c3n2)cc1 | -7 | 60* | -3 | 1 | 15 | 1 | 30
CCn1cc([N+](=O)[O-])c(C(=O)N2CCCc3ccccc32)n1 | . | -2 | . | . | . | . | .
SMILES | Rad51 HR inh | TAG inh | PKD1 kinase inh | Mdm2 ligase inh | Hck Nef HTS | PERK inh | H9c2 TAG conf
CCCCOC(=O)C(C)Nc1n[nH]c(=S)[nH]c1=O (stereo unspecified) | -5 | . | -8 | -2 | 1 | 0 | .
COCCNc1nc(Oc2ccc(NC(C)=O)cc2)c2sc(-c3ccccc3)cc2n1 | . | 26 | . | . | . | . | .
CCC1(O)CC2CN(CCc3c([nH]c4ccccc34)C(C(=O)OC)(c3cc4c(cc3OC)N(C=O)C3C(O)(C(=O)OC)C(OC(C)=O)C5(CC)C=CCN6CCC43C65)C2)C1 (stereo unspecified) | . | 52* | . | . | . | . | 57*
COc1ccc(CC(N)c2csc(NC(=O)Nc3ccccc3-c3ccccc3)n2)cc1 (stereo unspecified) | . | 73* | . | . | . | . | 87*
COc1ccc(C#Cc2ccc3c(c2)O[C@@H](CN(C)C(=O)Nc2cccc(OC)c2)[C@H](C)CN([C@@H](C)CO)S3(=O)=O)cc1 | . | 77* | . | . | . | . | 82*
O=C(O)CCC(=O)Nc1ccc(-c2nc3ccc(C(=O)c4ccccc4)cc3[nH]2)cc1 | . | 0 | . | . | . | . | .
COc1cccc(-c2cc(=O)c3cc(NC(C)=O)ccc3[nH]2)c1 | -2 | 63* | -1 | . | -2 | 0 | 34
O=C(Nc1nc2ccc(C(=O)N3CCCCC3)cc2s1)C1CCCCC1 | 8 | 64* | -2 | 7 | 39 | 1 | 68*
CCC1(c2ccc(Cl)cc2)NC(=O)N(CC(=O)NC2CCCC(C)C2C)C1=O (stereo unspecified) | . | 14 | . | . | . | . | .
Cc1cc(-n2c(C)cc(C(=O)CSc3nc4ccccc4c(=O)n3Cc3ccco3)c2C)no1 | -1 | 55* | -8 | -6 | 1 | 0 | 21
